Format in all cases: cell-free, HEK-293T
The target of experiment [1] is T1, Phospholipase A and acyltransferase 3 (Homo sapiens, UniProt P53816).
T1 sequence (P53816 whole entry): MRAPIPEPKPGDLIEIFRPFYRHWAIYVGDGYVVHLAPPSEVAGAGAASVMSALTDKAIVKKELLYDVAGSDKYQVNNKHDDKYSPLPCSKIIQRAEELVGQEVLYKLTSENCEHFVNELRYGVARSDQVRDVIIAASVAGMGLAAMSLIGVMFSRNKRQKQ
The experiment is described as follows: Inhibition of full-length C-terminal FLAG-tagged human PLAAT3 expressed in HEK293T cell lysate preincubated for 30 mins followed by MB064 addition and measured after 20 mins by SDS-PAGE based ABPP analysis. Conditions: for pIC50: hek-293t. An outline of the steps: (§1)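 Dose–response competitive ABPP on cytosol only, from HEK293T overexpressing FLAG-tagged PLAAT. Inhibitor 30 min rt, then MB064 20 min rt. PLAAT2 0.25 μg/μL with 250 nM probe; PLAAT3 0.5 μg/μL with 250 nM; PLAAT4 and PLAAT5 1 μg/μL with 500 nM. Fluorescence normalized to Coomassie. IC50 from curves, reported as pIC50 ± SEM, n = 3.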

In experiment [2] the target is T2, Phospholipase A and acyltransferase 5 (Homo sapiens, UniProt Q96KN8).
T2 sequence (Q96KN8 whole entry): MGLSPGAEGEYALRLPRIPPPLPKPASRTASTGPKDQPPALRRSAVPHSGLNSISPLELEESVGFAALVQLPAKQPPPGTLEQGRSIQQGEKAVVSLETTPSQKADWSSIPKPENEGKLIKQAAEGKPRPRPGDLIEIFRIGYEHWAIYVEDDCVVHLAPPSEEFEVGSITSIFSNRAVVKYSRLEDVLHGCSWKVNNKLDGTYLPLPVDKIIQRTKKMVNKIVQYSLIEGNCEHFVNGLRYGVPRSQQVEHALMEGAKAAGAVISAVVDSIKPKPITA
Description: Inhibition of full-length C-terminal FLAG-tagged human PLAAT5 expressed in HEK293T cell lysate preincubated for 30 mins followed by MB064 addition and measured after 20 mins by SDS-PAGE based ABPP analysis. An outline of the steps:
as §1

Experiment [3] deals with T3, Phospholipase A and acyltransferase 4 (Homo sapiens, UniProt Q9UL19).
T3 sequence (Q9UL19 whole entry): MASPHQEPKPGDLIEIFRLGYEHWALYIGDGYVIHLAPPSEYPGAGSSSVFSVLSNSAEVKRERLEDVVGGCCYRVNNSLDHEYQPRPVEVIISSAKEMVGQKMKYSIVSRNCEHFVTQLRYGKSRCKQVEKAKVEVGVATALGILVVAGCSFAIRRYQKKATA
Description: Inhibition of full-length C-terminal FLAG-tagged human PLAAT4 expressed in HEK293T cell lysate preincubated for 30 mins followed by MB064 addition and measured after 20 mins by SDS-PAGE based ABPP analysis. An outline of the steps: as §1

Experiment [4] deals with T4, Phospholipase A and acyltransferase 2 (Homo sapiens, UniProt Q9NWW9).
T4 sequence (Q9NWW9 whole entry): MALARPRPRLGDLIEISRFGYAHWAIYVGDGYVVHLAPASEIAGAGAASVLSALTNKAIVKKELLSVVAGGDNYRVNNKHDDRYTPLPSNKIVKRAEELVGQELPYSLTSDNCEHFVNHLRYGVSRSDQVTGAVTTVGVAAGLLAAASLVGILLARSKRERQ
The experiment is described as follows: Inhibition of full-length C-terminal FLAG-tagged human PLAAT2 expressed in HEK293T cell lysate preincubated for 30 mins followed by MB064 addition and measured after 20 mins by SDS-PAGE based ABPP analysis. An outline of the steps: as §1

The structures appear in SMILES notation.

40 compounds from ChEMBL document CHEMBL4622983, “Structure-Activity Relationship Studies of α-Ketoamides as Inhibitors of the Phospholipase A and Acyltransferase Enzyme Family” (J Med Chem, 2020) can be followed below.

With `O=C(CCCc1ccccc1)C(=O)NCCc1ccc(Oc2ccc(C(F)(F)F)cn2)cc1`, the pIC50 in experiment [1] is on record as 7. Further, the figures for the IC50 in experiment [2] and in experiment [3] were 31.6 nM and 631 nM, respectively.
On to `O=C(CCc1ccccc1)C(=O)NCCc1ccccc1`, for which the IC50 in experiment [4] was over 10000 nM; in experiment [1], over 10000 nM; in experiment [2] it was 1000 nM; in experiment [3], 3160 nM.
For the compound `CCNC(=O)C(=O)CCc1ccc(Cl)cc1`, the IC50 in experiment [4] was 2510 nM; in experiment [1], 7940 nM; in experiment [2], 1000 nM; in experiment [3] it was 3980 nM.
For `O=C(CCc1ccc(Cl)cc1)C(=O)N1CCCCC1`, in that order: over 10000 nM, over 10000 nM, over 10000 nM and over 10000 nM.
For `O=C(/C=C/c1ccc(Br)cc1)C(=O)NCCc1ccccc1`, in that order: 5010 nM, 2510 nM, 631 nM and 6310 nM.
The matching figures for `O=C(/C=C/c1ccccc1)C(=O)NCCc1ccccc1`: 7940 nM, 1580 nM, 6310 nM and 10000 nM.
As to `O=C(CCc1ccc(Cl)cc1)C(=O)NCCCCc1ccccc1`, the IC50 is 631 nM in experiment [4], 1000 nM in experiment [1], 200 nM in experiment [2] and 1580 nM in experiment [3].
For `CN1CCN(C(=O)C(=O)CCc2ccc(Cl)cc2)CC1`, in that order: over 10000 nM, over 10000 nM, over 10000 nM and over 10000 nM.
For `O=C(/C=C/c1cccc(Br)c1)C(=O)NCCc1ccccc1`, in that order: over 10000 nM, over 10000 nM, 3160 nM and 7940 nM.
The matching figures for `O=C(CCc1ccc(Cl)cc1)C(=O)N1CC[C@@H](c2ccccc2)C1`: over 10000 nM, over 10000 nM, over 10000 nM and over 10000 nM.
Regarding `CN(C)C(=O)C(=O)CCc1ccc(Cl)cc1`, the IC50 in experiment [4], in experiment [1], in experiment [2] and in experiment [3] was over 10000 nM throughout.
For the compound `O=C(CCCc1ccccc1)C(=O)NCCc1cccc(Cl)c1`, the IC50 was 794 nM in experiment [4], 200 nM in experiment [1], 50.1 nM in experiment [2] and 1000 nM in experiment [3].
For `O=C(CCc1ccccc1)C(F)(F)C(=O)NCc1ccccc1`, in that order: over 10000 nM, over 10000 nM, over 10000 nM and over 10000 nM.
For `O=C(CCc1ccc(Cl)cc1)C(=O)NCc1ccccc1`, in that order: 2510 nM, 1580 nM, 251 nM and 2510 nM.
For `COCCN(CCOC)C(=O)C(=O)CCc1ccc(Cl)cc1`, in that order: over 10000 nM, over 10000 nM, over 10000 nM and over 10000 nM.
With `O=C(/C=C/c1ccc(Cl)cc1)C(=O)NCCc1ccccc1`, the IC50 in experiment [4] was 1580 nM; in experiment [1], 2510 nM; in experiment [2] it was 631 nM; in experiment [3], 2510 nM.
For the compound `O=C(CCCc1ccccc1)C(=O)NCCc1ccc(Oc2ccc(C(F)(F)F)nc2)cc1`, the IC50 in experiment [4] was 200 nM; in experiment [1] it was 158 nM; in experiment [2] it was 79.4 nM; in experiment [3] it was 79.4 nM.
`O=C(CCCc1ccccc1)C(=O)NCCc1ccc(Oc2ccnc(Cl)n2)cc1`: the IC50 is 631 nM in experiment [4], 251 nM in experiment [1], 79.4 nM in experiment [2] and 200 nM in experiment [3].
With `O=C(CCc1ccc(Cl)cc1)C(=O)N1CCCC[C@H]1c1ccccc1`, the IC50 in experiment [4], in experiment [1], in experiment [2] and in experiment [3] was over 10000 nM in each case.
As to `Cc1ccc(CCC(=O)C(=O)NCCc2ccccc2)cc1`, the IC50 in experiment [4] was 5010 nM; in experiment [1] it was 2000 nM; in experiment [2] it was 2510 nM; in experiment [3], 1580 nM.
For `O=C(CCc1ccc(Cl)cc1)C(=O)N1CCC[C@H]1Cc1ccccc1`, in that order: over 10000 nM, over 10000 nM, over 10000 nM and over 10000 nM.
For `O=C(CCCc1ccccc1)C(=O)NCCc1ccccc1`, in that order: 501 nM, 398 nM, 100 nM and 631 nM.
With `O=C(CCc1cccc(Cl)c1)C(=O)NCCc1ccccc1`, the IC50 in experiment [4] is 2510 nM; in experiment [1], 1580 nM; in experiment [2] it was 1260 nM; in experiment [3] it was 1260 nM.
`CN(CCc1ccccc1)C(=O)C(=O)CCc1ccc(Cl)cc1`: the IC50 in experiment [4], in experiment [1], in experiment [2] and in experiment [3] was over 10000 nM each time.
With `CCOC(=O)C(F)(F)C(O)CCc1ccccc1` (stereo unspecified), the IC50 in experiment [4], in experiment [1], in experiment [2] and in experiment [3] was over 10000 nM each time.
Turning to `O=C(NCc1ccccc1)C(F)(F)C(O)CCc1ccccc1` (stereo unspecified), the IC50 in experiment [4], in experiment [1], in experiment [2] and in experiment [3] was over 10000 nM throughout.
As for `O=C(NCCc1ccccc1)C(=O)c1ccc(Cl)cc1`, the 50% inhibitory concentration (IC50) in experiment [4], in experiment [1], in experiment [2] and in experiment [3] was over 10000 nM each time.
On to `CCN(CCc1ccccc1)C(=O)C(=O)CCc1ccc(Cl)cc1`, for which the IC50 in experiment [4], in experiment [1], in experiment [2] and in experiment [3] was over 10000 nM each time.
For `O=C(CCCc1ccccc1)C(=O)NCCc1ccc(Oc2cnccn2)cc1`, the IC50 in experiment [4] is 501 nM; in experiment [1], 251 nM; in experiment [2] it was 63.1 nM; in experiment [3], 631 nM.
The matching figures for `O=C(CCCc1ccccc1)C(=O)NCCc1ccc(Br)cc1`: 251 nM, 158 nM, 10 nM and 200 nM.
For `O=C(/C=C/c1cccc(-c2ccccc2)c1)C(=O)NCCc1ccccc1`, in that order: 2510 nM, 3160 nM, 1000 nM and 2510 nM.
The matching figures for `O=C(CCc1ccc(C(F)(F)F)cc1)C(=O)NCCc1ccccc1`: 2000 nM, 7940 nM, 316 nM and 2510 nM.
In the case of `O=C(NCCc1ccccc1)C(=O)c1ccccc1`, the IC50 in experiment [4], in experiment [1], in experiment [2] and in experiment [3] was over 10000 nM each time.
On to `O=C(CCc1ccc(F)cc1)C(=O)NCCc1ccccc1`, for which the IC50 in experiment [4] was 7940 nM; in experiment [1] it was 5010 nM; in experiment [2], 1580 nM; in experiment [3], 10000 nM.
The matching figures for `O=C(CCCc1ccccc1)C(=O)NCCc1ccc(Cl)cc1Cl`: 1260 nM, 251 nM, 63.1 nM and 794 nM.
As for `COc1ccc(CCNC(=O)C(=O)CCCc2ccccc2)cc1`, the IC50 was 1580 nM in experiment [4], 794 nM in experiment [1], 79.4 nM in experiment [2] and 1580 nM in experiment [3].
Consider `CC(=O)C(=O)NCCc1ccccc1`, for which the IC50 in experiment [4], in experiment [1], in experiment [2] and in experiment [3] was over 10000 nM in each case.
For the compound `O=C(CCc1ccc(Cl)cc1)C(=O)N1CCOCC1`, the IC50 in experiment [4], in experiment [1], in experiment [2] and in experiment [3] was over 10000 nM throughout.
Take `O=C(CCc1ccc(Cl)cc1)C(=O)NCCc1ccccc1`: the pIC50 in experiment [1] came out at 6.
As to `O=C(CCc1ccc(Cl)c(Cl)c1)C(=O)NCCc1ccccc1`, the IC50 was 2000 nM in experiment [4], 100 nM in experiment [1], 100 nM in experiment [2] and 1000 nM in experiment [3].

One may read the pIC50 as the negative decadic logarithm of the IC50, by convention in mol/L. One may read the IC50 as the midpoint of a concentration-inhibition curve. Lower therefore signals inhibition by little substance.
